1 compound from paper PMC12716021 (Chemistry & Biodiversity, 2025) can be followed below.

SMILES strings stand for the structures.

Assay [1] is described as follows: NO scavenging activity. As to conditions: read-out: IC50 NO; in vitro; standard gallic acid. A digest of the protocol: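 Sodium nitroprusside (10 mM, in sodium phosphate buffer pH 7.4) added to test compound ([…]) or distilled water as control, then incubated at 37°C for 2 h. Griess reagent added, and A540 read. NO scavenging % = (1 − A compound/A control) × 100.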

Assay [2] can be described thus: DPPH radical scavenging activity. As to conditions: read-out: IC50 DPPH; in vitro; standard gallic acid.
A short description of assay [3]: Ferric reducing antioxidant power. The following applies: read-out: IC50 FRAP; in vitro; standard gallic acid.

`O=C(O)c1cc(O)c(O)c(O)c1` [Gallic acid]: the IC50 (as a rule, the midpoint of a concentration-inhibition curve) in assay [1] was determined as 78.5 µM; in assay [2] it was 105 µM; in assay [3], 117 µM.
